Active and inactive are the calls of the source. No cut-off for these calls is given here. Where a SMILES comes first, the peptide text is derived from it. The star is where a group is joined. Boc = CC(C)(C)OC(=O)*; X1 = c1ccc(O*)cc1
How the values were obtained:
[1] = biological target: T1, Human rhinovirus A protease (Human rhinovirus sp.) (UniProt Q4U254); assay: Inhibitory activity against human rhinovirus 3C protease at a concentration of 150 uM (HRV-14 3Cpro)
T1 sequence (whole entry): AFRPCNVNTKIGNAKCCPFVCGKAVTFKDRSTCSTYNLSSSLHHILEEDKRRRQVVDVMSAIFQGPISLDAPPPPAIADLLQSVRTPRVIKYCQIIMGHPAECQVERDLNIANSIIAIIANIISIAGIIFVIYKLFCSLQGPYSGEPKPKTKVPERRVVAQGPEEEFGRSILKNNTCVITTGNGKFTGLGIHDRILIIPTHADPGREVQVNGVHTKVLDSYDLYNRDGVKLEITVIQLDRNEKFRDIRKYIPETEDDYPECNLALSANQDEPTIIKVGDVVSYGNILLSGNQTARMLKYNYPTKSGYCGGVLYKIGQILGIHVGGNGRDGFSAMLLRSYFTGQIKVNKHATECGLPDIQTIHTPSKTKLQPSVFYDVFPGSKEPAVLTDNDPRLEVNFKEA
How it was run: (§1)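 HRV-14 3C protease (0.75-3.3 µM) was preincubated with compound in 25 mM HEPES, 150 mM NaCl, 1 mM EDTA, pH 7.5, at 28-30 °C. Aliquots were taken periodically and diluted 13-fold into buffer containing 250 µM EALFQ-pNA, and absorbance was read at 405 nm. Activity is expressed relative to a no-inhibitor control, with the earliest point taken about 10-15 s after mixing.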

[2] = biological target: T1, Human rhinovirus A protease (Human rhinovirus sp.); assay: Inhibitory activity against human rhinovirus 3C protease (HRV-14 3Cpro); Inactive; how it was run: as §1
[3] = biological target: T1, Human rhinovirus A protease (Human rhinovirus sp.); assay: Inhibitory activity against human rhinovirus 3C protease (HRV-14 3Cpro) at a concentration of 150 uM after 60 min of incubation; set-up: scale not given: the % may be the effect or the level left; how it was run: as §1
[4] = biological target: T1, Human rhinovirus A protease (Human rhinovirus sp.); assay: Inhibitory activity against human rhinovirus 3C protease (HRV-14 3Cpro) at a concentration of 150 uM; set-up: scale not given: the % may be the effect or the level left; how it was run: as §1
[5] = biological target: T1, Human rhinovirus A protease (Human rhinovirus sp.); assay: Inhibitory activity against human rhinovirus 3C protease (HRV-14 3Cpro) at a concentration of 150 uM after 30 min of incubation; set-up: scale not given: the % may be the effect or the level left; how it was run: as §1
[6] = biological target: T1, Human rhinovirus A protease (Human rhinovirus sp.); assay: Inhibitory activity against human rhinovirus 3C protease (HRV-14 3Cpro) at a concentration of 50 uM after 15 min of incubation; set-up: scale not given: the % may be the effect or the level left; how it was run: as §1
[7] = biological target: T1, Human rhinovirus A protease (Human rhinovirus sp.); assay: Inhibitory activity against human rhinovirus 3C protease (HRV-14 3Cpro) at a concentration of 100 uM after 75 min of incubation; set-up: scale not given: the % may be the effect or the level left; how it was run: as §1
[8] = biological target: T1, Human rhinovirus A protease (Human rhinovirus sp.); assay: Inhibitory activity against human rhinovirus 3C protease (HRV-14 3Cpro) at a concentration of 150 uM after 110 min of incubation; set-up: scale not given: the % may be the effect or the level left; how it was run: as §1
[9] = biological target: T1, Human rhinovirus A protease (Human rhinovirus sp.); assay: Inhibitory activity against human rhinovirus 3C protease (HRV-14 3Cpro) at a concentration of 100 uM after 15 min of incubation; set-up: scale not given: the % may be the effect or the level left; how it was run: as §1
[10] = biological target: T1, Human rhinovirus A protease (Human rhinovirus sp.); assay: Inhibitory activity against human rhinovirus 3C protease (HRV-14 3Cpro) at a concentration of 100 uM after 45 min of incubation; set-up: scale not given: the % may be the effect or the level left; how it was run: as §1
[11] = biological target: T1, Human rhinovirus A protease (Human rhinovirus sp.); assay: Inhibitory activity against human rhinovirus 3C protease (HRV-14 3Cpro) at a concentration of 50 uM after 30 min of incubation; set-up: scale not given: the % may be the effect or the level left; how it was run: as §1
[12] = biological target: T1, Human rhinovirus A protease (Human rhinovirus sp.); assay: Inhibitory activity against human rhinovirus 3C protease (HRV-14 3Cpro) at a concentration of 150 uM after 75 min of incubation; set-up: scale not given: the % may be the effect or the level left; how it was run: as §1
[13] = biological target: T1, Human rhinovirus A protease (Human rhinovirus sp.); assay: Inhibitory activity against human rhinovirus 3C protease (HRV-14 3Cpro) at a concentration of 100 uM; set-up: scale not given: the % may be the effect or the level left; how it was run: as §1
[14] = biological target: T1, Human rhinovirus A protease (Human rhinovirus sp.); assay: Inhibitory activity against human rhinovirus 3C protease (HRV-14 3Cpro) at a concentration of 50 uM; set-up: scale not given: the % may be the effect or the level left; how it was run: as §1
[15] = biological target: T1, Human rhinovirus A protease (Human rhinovirus sp.); assay: Inhibitory activity against human rhinovirus 3C protease (HRV-14 3Cpro) at a concentration of 100 uM after 60 min of incubation; set-up: scale not given: the % may be the effect or the level left; how it was run: as §1
[16] = biological target: T1, Human rhinovirus A protease (Human rhinovirus sp.); assay: Inhibitory activity against human rhinovirus 3C protease (HRV-14 3Cpro) at a concentration of 100 uM after 30 min of incubation; set-up: scale not given: the % may be the effect or the level left; how it was run: as §1
[17] = biological target: T1, Human rhinovirus A protease (Human rhinovirus sp.); assay: Inhibitory activity against human rhinovirus 3C protease (HRV-14 3Cpro) at a concentration of 150 uM after 90 min of incubation; set-up: scale not given: the % may be the effect or the level left; how it was run: as §1
[18] = biological target: T1, Human rhinovirus A protease (Human rhinovirus sp.); assay: Inhibitory activity against human rhinovirus 3C protease (HRV-14 3Cpro) at a concentration of 100 uM after 110 min of incubation; set-up: scale not given: the % may be the effect or the level left; how it was run: as §1
[19] = biological target: T1, Human rhinovirus A protease (Human rhinovirus sp.); assay: Inhibitory activity against human rhinovirus 3C protease (HRV-14 3Cpro) at a concentration of 50 uM after 45 min of incubation; set-up: scale not given: the % may be the effect or the level left; how it was run: as §1
[20] = biological target: T1, Human rhinovirus A protease (Human rhinovirus sp.); assay: Inhibitory activity against human rhinovirus 3C protease (HRV-14 3Cpro) at a concentration of 150 uM after 15 min of incubation; set-up: scale not given: the % may be the effect or the level left; how it was run: as §1

Question: For `CC(C)C[C@H](NC(=O)[C@@H](NC(=O)OC(C)(C)C)C(C)C)C(=O)N[C@@H](Cc1ccccc1)C(=O)NCC(=O)Oc1ccccc1` (Boc-VLFG-X1), which k [1] is on record?
Answer: 0.009 min⁻¹

Question: How did the Activity [2] turn out when `CC(C)C[C@H](NC(=O)[C@@H](NC(=O)OC(C)(C)C)C(C)C)C(=O)N[C@@H](Cc1ccccc1)C(=O)NN(CCC(N)=O)C(=O)OCc1ccccc1` was run?
Answer: inactive

Question: `CC(C)C[C@H](NC(=O)[C@@H](NC(=O)OC(C)(C)C)C(C)C)C(=O)N[C@@H](Cc1ccccc1)C(=O)NN(CCC(N)=O)C(=O)Oc1ccccc1` was tested. Which Activity [3] did it give?
Answer: 20%

Question: And the Activity [4]?
Answer: 5%

Question: What about the Activity [5] of the same molecule?
Answer: 13%

Question: What about the Activity [6] of the same molecule?
Answer: 40%

Question: What about the Activity [7] of the same molecule?
Answer: 95%

Question: And the Activity [8]?
Answer: 85%

Question: What about the Activity [9] of the same molecule?
Answer: 18%

Question: What about the Activity [10] of the same molecule?
Answer: 62%

Question: And the Activity [11]?
Answer: 75%

Question: What about the Activity [12] of the same molecule?
Answer: 45%

Question: And the Activity [13]?
Answer: 18%

Question: What about the Activity [14] of the same molecule?
Answer: 23%

Question: And the Activity [15]?
Answer: 90%

Question: And the Activity [16]?
Answer: 28%

Question: What about the Activity [17] of the same molecule?
Answer: 70%

Question: And the Activity [18]?
Answer: 95%

Question: And the Activity [19]?
Answer: 85%

Question: And the Activity [20]?
Answer: 10%

Question: Which Activity [2] does the source give for `CC(C)(C)OC(=O)N[C@@H](Cc1ccccc1)C(=O)NN(CCC(N)=O)C(=O)Oc1ccccc1` here?
Answer: inactive

Question: How did the Activity [2] turn out when `CC(C)C[C@H](NC(=O)[C@@H](NC(=O)OC(C)(C)C)C(C)C)C(=O)N[C@@H](Cc1ccccc1)C(=O)NN(CCC(N)=O)C(=O)OCC(Cl)(Cl)Cl` was run?
Answer: inactive
